In article PMC8901509 (Clinical Drug Investigation, 2021):
Read-outs that look alike come from different tables or passages of the source.

Tests used:
[1] = assay type: in vivo; settings: human, plasma, po, 25 mg, t½, oral 25 mg solution, gMean (gCV%)
Method in brief: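 Healthy males, overnight fast (≥ 10 h), sitting; single oral 25 mg dose of [14C]-labelled/unlabelled mixture as 12.5 mL solution (2 mg/mL) with 240 mL water, planned 3.7 MBq; no food ≥ 4 h. Venous blood 5–8 mL per time point; plasma frozen ~−20 °C within 60 min. Cmax, AUC0–tz, AUC0–∞, tmax, t1/2 for parent, three metabolites and total radioactivity.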

[2] = multiple oral doses of itraconazole; cited from earlier work
[3] = tested on: glycine transporter-1 (GlyT1); settings: rat; dose-dependent; cited from earlier work
[4] = Study 1: safety and tolerability; assay type: in vivo, human
Method in brief: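 Healthy males given a single oral 25 mg tablet followed 4 h later by a 15-min IV [14C]-microtracer infusion. Medical surveillance for 24 h post-dose. AEs recorded continuously from screening to end-of-trial visit (Days 12–15). Assessment by physical examination, safety laboratory parameters, 12-lead ECG and vital signs (pulse rate, blood pressure).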

[5] = anticipated therapeutic dose range of 5–25 mg; cited from earlier work
[6] = cited from earlier work
[7] = assay type: in vivo, human; settings: gMean dose-normalized maximum plasma concentration
Method in brief: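 Healthy males, overnight fast (≥ 10 h); single oral 25 mg film-coated tablet with water, fasted ≥ 4.5 h; at 4 h, 15-min IV infusion of 30 µg (3 µg [14C]-labelled, 0.011 MBq, plus 27 µg unlabelled). Plasma sampled −2 to 168 h (unlabelled) or 3–168 h (labelled), stored ~−20 °C. Unlabelled drug by validated LC/MS, labelled by AMS. Dose-normalized gMean ratio via mixed-effects ANOVA, two-sided 90% CI.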

[8] = tested on: glycine transporter-1 (GlyT1); settings: human; dose-dependent; cited from earlier work
[9] = Study 2: safety and tolerability; assay type: in vivo, human
Method in brief: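 Healthy males, sitting, given a single oral 25 mg dose of [14C]-labelled plus unlabelled drug as a solution after an overnight fast. Safety from physical examination (AEs), safety laboratory parameters, 12-lead ECG and vital signs (pulse rate, blood pressure). Investigators graded severity and drug relatedness.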

[10] = cited from earlier work; remark: listed apart in the source
[11] = Study 2: metabolite radioprofiling in plasma, urine and feces; assay type: in vivo, human
Method in brief: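 Single oral 25 mg [14C]-labelled solution to healthy males. Plasma (to 168 h), urine and daily feces profiled by HPLC radiochromatography with fractionation and solid scintillation counting. Identification by LC/MS with accurate mass, positive and negative ion CID MS/MS; tentative unless matched to an authentic standard. Peaks < 20 cpm height below quantitation limit.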

half-life [1]: ~50 h
Cmax,norm lower after oral administration versus IV dose [7]: approximately 80%
% of Dose Administrated; % of the radioactive dose ([11]; Average, feces radioprofiling): < 1%
Plasma (%AUC0-168h), % [14C]; % of total plasma radioactivity ([11]; Average, plasma radioprofiling): 41.0%
% of total radioactivity in feces ([11]; feces radioprofiling): < 1%
SMILES: C[C@@H](Oc1ccc(S(C)(=O)=O)cc1C(=O)N1C[C@@H]2C[C@]2(c2cc(C(F)(F)F)on2)C1)C(F)(F)F [BI 425809]
gMean ratio of Cmax with co-administration of itraconazole [2]: 116.1%
levels of glycine in cerebral spinal fluid (CSF) [3]: increased
participants reporting at least one treatment-emergent AE ([4]; of six participants): 50.0%
intensity of treatment-emergent AEs ([4]; study 1): mild intensity
serious AEs, AEs leading to discontinuation, AEs of special interest ([4]; study 1): no serious AEs reported
tolerability ([4]; study 1, oral 25 mg): generally well tolerated
tolerability [5]: generally well tolerated
Biopharmaceutics Classification System class [6]: Class II
permeability [6]: high
levels of glycine in cerebral spinal fluid (CSF) [8]: increased
Total with on-treatment adverse events, % ([9]; 6 subjects): 83.3%
AEs considered severe or drug related by the investigators ([9]; study 2): none
SAEs, AEs leading to discontinuation, AEs of special interest ([9]; study 2): No SAEs
tolerability ([9]; study 2, single 25 mg dose): generally well tolerated
adjusted gMean ratio for AUC0–tz, tablet fasted vs. oral solution fasted ([10]; 25 mg tablet vs 25 mg solution): 80.5%
adjusted gMean ratio for Cmax, tablet fasted vs. oral solution fasted ([10]; 25 mg tablet vs 25 mg solution): 50.0%
adjusted gMean ratio AUC0–tz, high-fat/high-calorie meal versus 10-h fasted ([10]; 25 mg tablet): 125.9%
adjusted gMean ratio Cmax, high-fat/high-calorie meal versus 10-h fasted ([10]; 25 mg tablet): 142.1%
